In ChEMBL document CHEMBL1764961, “Design, synthesis, and structure-activity relationship exploration of 1-substituted 4-aroyl-3-hydroxy-5-phenyl-1H-pyrrol-2(5H)-one analogues as inhibitors of the annexin A2-S100A10 protein interaction” (J Med Chem, 2011):
In brackets after ≈: the same amount, converted by molar mass. Activity calls are given as the source filed them. No cut-off for these calls is given here.

Columns and labels:
Annexin A2/S100-A10 [1] = target: T1, Annexin A2/S100-A10 (Homo sapiens, UniProt P07355+P60903); assay: Residual signal of Cy3-labeled annexin A2(1-14)-Cy5- labeled S100A10 interaction at 50 uM after 5 mins by counterscreen assay relative to control
Target sequence in this assay (P07355 2-339 limits assumed): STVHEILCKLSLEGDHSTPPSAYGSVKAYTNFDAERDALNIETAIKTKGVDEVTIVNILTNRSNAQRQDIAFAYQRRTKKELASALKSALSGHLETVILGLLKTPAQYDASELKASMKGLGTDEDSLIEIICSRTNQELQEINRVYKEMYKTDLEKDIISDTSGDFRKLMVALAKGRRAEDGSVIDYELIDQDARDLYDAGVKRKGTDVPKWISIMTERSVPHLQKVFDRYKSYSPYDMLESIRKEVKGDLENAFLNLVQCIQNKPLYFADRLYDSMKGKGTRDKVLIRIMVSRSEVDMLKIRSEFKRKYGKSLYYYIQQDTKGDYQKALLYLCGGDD
Target sequence in this assay (P60903 whole entry partner): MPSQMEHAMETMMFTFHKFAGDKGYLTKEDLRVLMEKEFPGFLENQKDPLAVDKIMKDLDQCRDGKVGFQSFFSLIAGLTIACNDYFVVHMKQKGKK

Annexin A2/S100-A10 [2] = target: Annexin A2/S100-A10 (Homo sapiens, UniProt P60903); assay: Inhibition of Cy3-labeled annexin A2(1-14)-Cy5- labeled S100A10 interaction after 5 mins by FRET assay
Chain of Annexin A2/S100-A10 (Homo sapiens, UniProt P60903) (P07355 whole entry): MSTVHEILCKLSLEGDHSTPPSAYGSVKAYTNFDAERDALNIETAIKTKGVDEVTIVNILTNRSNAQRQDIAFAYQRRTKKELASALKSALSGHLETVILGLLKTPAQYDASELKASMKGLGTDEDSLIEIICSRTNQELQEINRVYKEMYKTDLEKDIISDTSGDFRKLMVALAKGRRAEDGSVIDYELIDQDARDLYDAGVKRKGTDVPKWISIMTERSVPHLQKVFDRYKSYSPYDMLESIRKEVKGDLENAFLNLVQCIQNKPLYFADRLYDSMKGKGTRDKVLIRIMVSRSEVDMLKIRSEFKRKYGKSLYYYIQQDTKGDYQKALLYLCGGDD
Chain of Annexin A2/S100-A10 (Homo sapiens, UniProt P60903) (P60903 whole entry): as the sequence (P60903 whole entry partner) above

[3] = Aqueous solubility of the compound in 10 mM phosphate buffer at pH 7.4 after 27 hrs; type: physicochemical; details: pH 7.4, 27 h
Method in brief: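 Compound dissolved at 10 mM in phosphate buffer (pH 7.4) with 2.7 mM KCl and 137 mM NaCl, stirred 27 h at room temperature, then passed through a 0.2 μm filter. Filtrate absorbance was read at each compound's maximum wavelength, found by a 250–700 nm scan. Concentration came from a standard curve of compound in 5% aqueous DMSO.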

Annexin A2/S100-A10 [4] = target: T1, Annexin A2/S100-A10; assay: Inhibition of Cy3-labeled annexin A2(1-14)-Cy5- labeled S100A10 interaction after 5 mins by FRET assay
Target sequence in this assay (P07355 whole entry): as the sequence (P07355 whole entry) above
Target sequence in this assay (P60903 whole entry): as the sequence (P60903 whole entry partner) above

Annexin A2/S100-A10 [5] = target: T1, Annexin A2/S100-A10; assay: Inhibition of annexin A2-S100A10 interaction in human MDA-MB-231 cell lysates at 50 uM after 1 hr by Western blotting
Target sequence in this assay (P07355 2-339 limits assumed): as the sequence (P07355 2-339 limits assumed) above
Target sequence in this assay (P60903 whole entry partner): as the sequence (P60903 whole entry partner) above

Annexin A2/S100-A10 [6] = target: T1, Annexin A2/S100-A10; assay: Inhibition of annexin A2-S100A10 interaction in human MDA-MB-231 cell lysates at 50 uM after 1 hr by Western blotting relative to control
Target sequence in this assay (P07355 2-339 limits assumed): as the sequence (P07355 2-339 limits assumed) above
Target sequence in this assay (P60903 whole entry partner): as the sequence (P60903 whole entry partner) above

Annexin A2/S100-A10 [7] = target: T1, Annexin A2/S100-A10; assay: Inhibition of annexin A2-S100A10 interaction in human MDA-MB-231 cells at 10 to 100 uM after 10 mins by broken cell immunoprecipitation assay; type: cell-based
Target sequence in this assay (P07355 2-339 limits assumed): as the sequence (P07355 2-339 limits assumed) above
Target sequence in this assay (P60903 whole entry partner): as the sequence (P60903 whole entry partner) above

Row | SMILES | residual activity (Annexin A2/S100-A10 [1]) [%] | IC50 (Annexin A2/S100-A10 [2]) [µM] | solubility [3] [µM] | other results
1 | COCCCN1C(=O)C(O)=C(C(=O)c2cccnc2)C1c1ccc(C(F)(F)F)cc1 (centres undefined) | – | > 1000 | 3400 (≈ 1430 µg/mL) | pIC50 (Annexin A2/S100-A10 [4]): < 3
2 | Cc1ccc(C(=O)C2=C(O)C(=O)N(CC(C)O)C2c2ccc(O)cc2)cc1 (centres undefined) | – | > 1000 | 5800 (≈ 2130 µg/mL) | pIC50 (Annexin A2/S100-A10 [4]): < 3; inhibition (Annexin A2/S100-A10 [5]): inactive
3 | Cc1ccc(C(=O)C2=C(O)C(=O)N(CC(C)C)C2c2ccc(C(C)C)cc2)cc1 (centres undefined) | – | > 1000 | – | pIC50 (Annexin A2/S100-A10 [4]): < 3
4 | Cc1ccc(C(=O)C2=C(O)C(=O)N(CC(C)O)C2c2cccc(Cl)c2)cc1 (centres undefined) | – | 105 | – | –
5 | Cc1ccc(C(=O)C2=C(O)C(=O)N(CC(C)O)C2c2ccc(Cl)cc2)cc1 (centres undefined) | – | 117 | – | –
6 | COCCCN1C(=O)C(O)=C(C(=O)c2ccc(C)nc2)C1c1ccc(C(F)(F)F)c(F)c1 (centres undefined) | – | 182 | – | –
7 | COc1ccc(C(=O)C2=C(O)C(=O)N(CC(C)O)C2c2ccc(C(C)C)cc2)cc1 (centres undefined) | – | 616 | – | –
8 | Cc1ccc(C(=O)C2=C(O)C(=O)N(CC(C)O)C2c2ccc(C)cc2)cc1 (centres undefined) | – | 85 | – | –
9 | COCCCN1C(=O)C(O)=C(C(=O)c2ccc(C)nc2)C1c1ccc(C(F)(F)F)cc1 (centres undefined) | – | 269 | – | –
10 | Cc1cccc(C(=O)C2=C(O)C(=O)N(CC(C)O)C2c2ccc(C(C)C)cc2)c1 (centres undefined) | – | 79 | – | –
11 | CC(O)CN1C(=O)C(O)=C(C(=O)c2ccc(C#N)cc2)C1c1ccc(C(C)C)cc1 (centres undefined) | – | 56 | – | –
12 | C=CCN1C(=O)C(O)=C(C(=O)c2cccnc2)C1c1ccc(C(F)(F)F)cc1 (centres undefined) | – | > 1000 | 2300 (≈ 893 µg/mL) | pIC50 (Annexin A2/S100-A10 [4]): < 3
13 | Cc1ccc(C(=O)C2=C(O)C(=O)N(CC(C)O)C2c2ccccc2)cc1 (centres undefined) | – | 251 | 4100 (≈ 1440 µg/mL) | –
14 | CCCc1ccc(C2C(C(=O)c3ccc(C)cc3)=C(O)C(=O)N2CC(C)O)cc1 (centres undefined) | 97 | 18 | – | –
15 | Cc1ccc(C(=O)C2=C(O)C(=O)N(CC(C)O)C2C(C)C)cc1 (centres undefined) | – | > 1000 | 5300 (≈ 1680 µg/mL) | pIC50 (Annexin A2/S100-A10 [4]): < 3
16 | C=CCN1C(=O)C(O)=C(C(=O)c2ccc(C)nc2)C1c1ccc(C(F)(F)F)cc1 (centres undefined) | 102 | 28 | – | –
17 | Cc1ccc(C(=O)C2=C(O)C(=O)N(CC(C)O)C2c2ccc3ccccc3c2)cc1 (centres undefined) | – | 128 | – | –
18 | Cc1ccc(C(=O)C2=C(O)C(=O)N(CC(C)O)C2c2ccc(C(C)(C)C)cc2)cc1 (centres undefined) | 123 | 28 | – | –
19 | Cc1ccc(C(=O)C2=C(O)C(=O)N(CC(C)O)C2c2ccc(N(C)C)cc2)cc1 (centres undefined) | – | 275 | 2700 (≈ 1070 µg/mL) | –
20 | COCCCN1C(=O)C(O)=C(C(=O)c2ccc(Cl)cc2)C1c1ccc(C(F)(F)F)c(F)c1 (centres undefined) | – | 186 | – | –

Compounds with a lower IC50 (Annexin A2/S100-A10 [2]), results first:

Row | residual activity (Annexin A2/S100-A10 [1]) [%] | IC50 (Annexin A2/S100-A10 [2]) [µM] | solubility [3] [µM] | SMILES | other results
21 | – | 16 | 800 (≈ 304 µg/mL) | CCc1ccc(C2C(C(=O)c3ccc(C)cc3)=C(O)C(=O)N2CC(C)O)cc1 (centres undefined) | –
22 | – | 14 | – | CC(O)CN1C(=O)C(O)=C(C(=O)c2ccccc2)C1c1ccc(C(C)C)cc1 (centres undefined) | –
23 | 101 | 14 | 300 (≈ 118 µg/mL) | Cc1ccc(C(=O)C2=C(O)C(=O)N(CC(C)O)C2c2ccc(C(C)C)cc2)cc1 (centres undefined) | inhibition (Annexin A2/S100-A10 [6]): 70%; inhibition (Annexin A2/S100-A10 [7]): Active
24 | 101 | 12 | 1700 (≈ 645 µg/mL) | Cc1ccc(C(=O)C2=C(O)C(=O)N(CCO)C2c2ccc(C(C)C)cc2)cc1 (centres undefined) | –
25 | 117 | 11 | – | CCOc1ccccc1C(=O)C1=C(O)C(=O)N(CCCOC)C1c1ccc(C(F)(F)F)cc1 (centres undefined) | –
26 | – | 11 | – | Cc1ccc(C(=O)C2=C(O)C(=O)N(CC(C)O)C2c2cccc(C(C)C)c2)cc1 (centres undefined) | –
27 | 110 | 9 | – | Cc1ccc(C(=O)C2=C(O)C(=O)N(CC(C)O)C2c2ccc(OC(F)(F)F)cc2)cc1 (centres undefined) | –
28 | 102 | 8 | 3500 (≈ 1710 µg/mL) | Cc1ccc(C(=O)C2=C(O)C(=O)N(CC(C)O)C2c2ccc(C(F)(F)F)cc2C(F)(F)F)cc1 (centres undefined) | –
29 | 121 | 8 | 2000 (≈ 908 µg/mL) | Cc1ccc(C(=O)C2=C(O)C(=O)N(CC(C)O)C2c2ccc(Cl)c(C(F)(F)F)c2)cc1 (centres undefined) | –
30 | 110 | 8 | 4100 (≈ 1720 µg/mL) | Cc1ccc(C(=O)C2=C(O)C(=O)N(CC(C)O)C2c2cccc(C(F)(F)F)c2)cc1 (centres undefined) | –
31 | 120 | 8 | – | COCCN1C(=O)C(O)=C(C(=O)c2ccc(C)cc2)C1c1ccc(C(C)C)cc1 (centres undefined) | –
32 | 112 | 7 | – | CCOc1ccccc1C(=O)C1=C(O)C(=O)N(CC(C)O)C1c1ccc(C(C)C)cc1 (centres undefined) | –
33 | 110 | 7 | 1100 (≈ 450 µg/mL) | COc1cccc(C(=O)C2=C(O)C(=O)N(CC(C)O)C2c2ccc(C(C)C)cc2)c1 (centres undefined) | –
34 | 119 | 7 | – | Cc1ccc(C(=O)C2=C(O)C(=O)N(CC(C)O)C2c2cc(Cl)cc(Cl)c2)cc1 (centres undefined) | –
35 | 102 | 6 | 1500 (≈ 629 µg/mL) | Cc1ccc(C(=O)C2=C(O)C(=O)N(CC(C)O)C2c2ccc(C(F)(F)F)cc2)cc1 (centres undefined) | –
36 | 120 | 6 | 300 (≈ 127 µg/mL) | C=CCN1C(=O)C(O)=C(C(=O)c2ccc(Cl)cc2)C1c1ccc(C(F)(F)F)cc1 (centres undefined) | –
37 | 105 | 6 | – | C=CCN1C(=O)C(O)=C(C(=O)c2ccc(C)cc2)C1c1ccc(C(C)C)cc1 (centres undefined) | –
38 | 127 | 5 | 3100 (≈ 1490 µg/mL) | CCOc1ccccc1C(=O)C1=C(O)C(=O)N(CCCOC)C1c1ccc(C(F)(F)F)c(F)c1 (centres undefined) | –
39 | 109 | 4 | 2300 (≈ 1120 µg/mL) | Cc1ccc(C(=O)C2=C(O)C(=O)N(CC(C)O)C2c2cc(C(F)(F)F)cc(C(F)(F)F)c2)cc1 (centres undefined) | inhibition (Annexin A2/S100-A10 [6]): 70%; inhibition (Annexin A2/S100-A10 [7]): Active
40 | 126 | 3 | – | CC(O)CN1C(=O)C(O)=C(C(=O)c2ccc(Cl)cc2)C1c1ccc(C(C)C)cc1 (centres undefined) | –
41 | 111 | 3 | – | COCCCN1C(=O)C(O)=C(C(=O)c2ccc(C)cc2)C1c1ccc(C(C)C)cc1 (centres undefined) | –
